In ChEMBL document CHEMBL1122699, “A reappraisal of the effect upon thymidine kinase of thymidine derivatives carrying large groups at the 5'-position” (J Med Chem, 1984):

Tests used:
[1] = Thymidine kinase activity was measured by nonradiochemical assay method + TdR (percentage of the control rate measured in the presence of 5 uM Tdr)
How it was run: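 Conditions match the radiochemical assay, but with 5 µM unlabeled TdR: 10 min at 37 °C, stopped by 20-fold dilution in ice-cold water. Nucleotides separated from nucleosides, freeze-dried, dephosphorylated overnight with alkaline phosphatase, then quantified as nucleosides by C18 HPLC (A254/A280). Expressed as % of the control rate with 5 µM TdR, mean of ≥2 experiments.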

[2] = Thymidine kinase activity was measured by radio chemical assay method
How it was run: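 Same L1210 ammonium sulfate enzyme fraction and mix: 5 µM [3H]TdR, 2 mM ATP, 1 mM MgCl2, 10% Me2SO, 45 mM Tris-HCl pH 7.8, 37 °C. Stopped by boiling. [3H]TMP bound to PEI-cellulose squares and counted. Run in parallel with the HPLC assay. Activity given as % of the control rate, mean of at least two experiments.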

[3] = system: L1210; experiment: The compound was tested for inhibition of thymidine kinase using […] at concentration 50 uM in L1210 cells; assay type: cell-based
How it was run: (§1)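 Enzyme: L1210 ascites cell sonicate (50 mM Tris-HCl pH 7.8, 150 mM KCl), 100000g supernatant precipitated at 30% ammonium sulfate saturation. Reaction mix: 5 µM [3H]TdR, 2 mM ATP, 1 mM MgCl2, 10% Me2SO, 45 mM Tris pH 7.8, compound added in Me2SO. Run 10 min at 37 °C, stopped by boiling. [3H]TMP captured on PEI-cellulose, eluted with HCl, counted. % inhibition given as mean ± SE of n determinations.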

[4] = Thymidine kinase activity was measured by nonradiochemical assay method - TdR (percentage of the control rate measured in the presence of 5 µM TdR)
[5] = system: L1210; experiment: The compound was tested for inhibition of thymidine kinase using […] at concentration 250 uM in L1210 cells; assay type: cell-based; how it was run: as §1
[6] = system: L1210; experiment: The compound was tested for inhibition of thymidine kinase using […] at concentration 125 uM in L1210 cells; assay type: cell-based; how it was run: as §1
[7] = system: L1210; experiment: The compound was tested for inhibition of thymidine kinase using […] at concentration 200 uM in L1210 cells; assay type: cell-based; how it was run: as §1

Row | Activity [1] | Activity [2] | Activity [4] | Structure (SMILES) | inhibition [3] [%] | inhibition [5] [%] | inhibition [6] [%] | inhibition [7] [%]
1 | 27 | 26 | 0 | Cc1cn([C@H]2C[C@H](O)[C@@H](CN)O2)c(=O)[nH]c1=O | 76 |  |  | 
2 | 152 | 65 | 118 | Cc1cn([C@H]2C[C@H](O)[C@@H](COC(=O)COc3ccc(OCc4ccccc4)cc3)O2)c(=O)[nH]c1=O |  | 33 |  | 

More lines, now with the values behind:

Row | Structure (SMILES) | Activity [1] | Activity [2] | Activity [4] | inhibition [3] [%] | inhibition [5] [%] | inhibition [6] [%] | inhibition [7] [%]
3 | Cc1cn(C2CC(O)C(CNC(=O)COc3ccc(OCc4ccccc4)cc3)O2)c(=O)[nH]c1=O (stereo not given) |  |  |  |  |  | 0 | 
4 | Cc1cn(C2CC(O)C(CNC(=O)COc3ccc(OCc4ccc([N+](=O)[O-])cc4)cc3)O2)c(=O)[nH]c1=O (stereo not given) |  |  |  |  |  | 1 | 
5 | Cc1cn([C@H]2C[C@H](O)[C@@H](COC(=O)COc3ccc(OCc4ccc([N+](=O)[O-])cc4)cc3)O2)c(=O)[nH]c1=O | 144 | 62 | 110 |  |  |  | 35
6 | Cc1cn([C@H]2C[C@H](O)[C@@H](COCCOc3ccc(OCc4ccccc4)cc3)O2)c(=O)[nH]c1=O |  |  |  |  |  |  | 14
